OX1R antag-1 = antagonists of human orexin 1 receptor (OX1R); O43613; OX1R-expressing cells, FRET antagonist read-out; inhibition, % at 6.6 µM; actives 1.8% (n = 330,000); in the data active means inhibition mostly above about 38%, no sharp cut-off; inactive means mostly below about 40%;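 further: 0% = agonist challenge alone and 100% = reference antagonist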
CHO parental Ca = counter-screen for OX1R antagonists: effect in parental CHO cells; parental CHO-K1, ATP-induced calcium, Fluo-8 fluorescence; inhibition, % at 5.6 µM; actives 0.63% (n = 330,000); AID 463079;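 active means inhibition above that plate's mean sample inhibition plus 3 SD, cut at about 26% in these data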;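 further: 0% = ATP-challenged DMSO wells and 100% = DMSO wells without ATP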
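Test system: parental CHO cells; detection: calcium-sensitive Fluo-8 fluorescence; evaluation: percent inhibition of calcium signal; also added: ATP as calcium-mobilizing challenge; repeats: one well per compound; control set: ATP-challenged DMSO wells low, unchallenged DMSO wells high; compound: single nominal dose of 5.6 µM per compound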
OX1R antag-2 = human HCRTR1 antagonism | inhibition, % at 5 µM | CHO/OX1R cells, Fluo-8 calcium fluorescence, orexin A | actives 0.43% (n = 330,000);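 active means inhibition above its plate's threshold, mean inhibition of all tested compounds on the plate plus 3 SD, cut at about 37% in these data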;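 further: 0% = orexin A challenge wells and 100% = SB-334867-A antagonist wells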
MPTP block = inhibitors of mitochondrial permeability transition pore | isolated mouse mitochondria, Ca2+ swelling absorbance, 30 min | inhibition, % at 10 µM | actives 1.4% (n = 360,000);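 active means inhibition of 50% or more, scaled per plate between neutral and stimulator controls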;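 further: 0% = DMSO wells given calcium and 100% = 1 mM EGTA wells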
GPR7 antag = antagonists of human GPR7 (neuropeptides B/W receptor 1); P48145; GPR7-expressing cells, fluorescence antagonist assay; inhibition, % at 4.4 µM; actives 1.1% (n = 290,000); in the data active means inhibition above about 16%, passing the limit was not always enough;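 further: cells stimulated with the agonist NPW; 0% = agonist with vehicle and 100% = vehicle without agonist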
Target sequence (P48145 whole entry, looked up): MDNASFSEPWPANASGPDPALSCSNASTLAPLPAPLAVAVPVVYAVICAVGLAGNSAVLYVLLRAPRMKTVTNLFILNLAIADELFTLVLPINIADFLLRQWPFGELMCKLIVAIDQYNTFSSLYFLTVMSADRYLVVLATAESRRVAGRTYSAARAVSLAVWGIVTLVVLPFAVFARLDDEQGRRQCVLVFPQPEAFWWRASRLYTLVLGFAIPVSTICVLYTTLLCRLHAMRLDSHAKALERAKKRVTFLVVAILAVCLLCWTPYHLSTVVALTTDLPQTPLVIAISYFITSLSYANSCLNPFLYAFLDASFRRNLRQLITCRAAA
Rh123 counter = mitochondrial membrane potential, counter-screen. shares compounds with MPTP block. actives 78% (n = 5,000). isolated mitochondria, Rhodamine 123 fluorescence. inhibition, % at 10 µM; in the data active means inhibition above about 22%;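 further: 0% = DMSO vehicle and 100% = positive control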
Active calls of the source: *; / = no result shown. A selection: hits, their analogues and other compounds. The true share with any hit is near 3.8%.

SMILES	OX1R antag-1	CHO parental Ca	OX1R antag-2	MPTP block	GPR7 antag	Rh123 counter
Cc1cc(O)c(-c2cc(C(=O)NCc3ccc4c(c3)OCO4)[nH]n2)cc1C	13	-4	6	8	0	/
COCCOC(=O)c1c(NC(=O)COC(=O)c2ccc(C)o2)sc(C(N)=O)c1C	10	-14	-15	0	/	/
COc1cc(/C=C/c2nc3ccccc3c(=O)[nH]2)ccc1O	/	/	/	1	/	/
CC(C)C(C)NC(=O)COc1ccc(Sc2ccc(OCC(=O)NC(C)C(C)C)cc2)cc1 (configuration not stated)	18	-15	-28	79*	3	89*
O=C(/C=C/c1cccc([N+](=O)[O-])c1)NCCSCc1ccc(Cl)cc1Cl	22	-9	-21	67*	-10	73*
COc1ccc(/C=C(\NC(=O)c2ccccc2)C(=O)OCC2CCCN3CCCCC23)cc1OC (configuration not stated)	15	-23	-29	-1	1	/
C=CC[n+]1c(/C=C2\C=Cc3cc(C)ccc3N2CC)ccc2ccccc21	114*	56*	69*	112*	35*	78*
Cc1ccc(S(=O)(=O)N/N=C/c2cc([N+](=O)[O-])ccc2O)cc1[N+](=O)[O-]	25	-11	-16	72*	-5	60*
CCC(CC)COC(=O)C1=C(C)NC(=O)NC1c1ccc2c(c1)OCO2 (configuration not stated)	3	-2	-20	0	-15	/
O=C(Nc1ccc(F)cc1)Nc1ccc(N2CCCC2)c(S(=O)(=O)Nc2ccccc2Cl)c1	47	-8	25	100*	1	61*
COc1ccc(NC(=O)Nc2ccc3c(c2)N(C)C(=O)CS3)cc1Cl	46	31*	44	93*	-9	68*
CC(C)c1ccc(/C=N/NC(=O)c2cccc(Cl)c2)cc1	34	-10	2	74*	-5	65*
Cc1ccc(C(=O)NCC(=O)NCC(=O)OCc2ccc(F)cc2)cc1	16	-18	-18	0	-16	/
CC1=C(C(=O)N(C)C)CC(CC(=O)NCCCN(C)C)C(=O)N1CCC1=CCCCC1 (configuration not stated)	/	/	/	0	/	/
N#Cc1ccc(/C=C\c2nccc3c2[nH]c2ccccc23)cc1	35	7	-16	92*	-10	67*
COc1ccc(C(O)Cn2c(=N)n(CCCN(C)C)c3ccccc32)cc1 (configuration not stated)	11	-3	-14	80*	-5	-5
COc1ccc(Cc2c(-c3ccc(F)cc3)nc3ccc(Cl)cn23)c(C)c1	/	/	/	0	/	/
CC1Cc2ccccc2N1S(=O)(=O)c1cccc(C(=O)N2CC(=O)Nc3ccccc32)c1 (configuration not stated)	20	-7	-21	3	-10	/
O=C(Nc1cc(S(=O)(=O)Nc2ccc(Cl)cc2)ccc1O)c1ccc(S(=O)(=O)N2CCCCCC2)cc1	-9	1	-13	91*	2	42*
N#Cc1cnc2sc3ccccc3n2c1=N	12	11	-5	72*	-4	81*
CCOC(=O)C1=C(C)NC(C)=C(C(=O)OCC)C1/C=C/c1ccccc1OC	15	-18	-21	3	-11	/
Cc1ccc(/C=C2\SC(=S)N(CCC(=O)NNC(=O)c3ccncc3)C2=O)cc1	6	-5	11	13	-5	/
COc1ccc(CNC(=O)c2noc(C)c2[N+](=O)[O-])cc1	11	-10	-13	0	-8	/
Cc1c(C(=O)N/N=C/c2ccc(Cl)cc2)[nH]c2ccc(Cl)cc12	24	1	-14	96*	3	67*
S=C(NCCc1ccc(Cl)cc1)NC1CCCC1	19	0	-3	53*	0	78*
Cn1c2c(c(=O)n(C)c1=O)C(C(F)(F)F)(C(F)(F)F)N=C(c1ccc(Cl)cc1)N2	56*	17	9	99*	5	84*
CCOC(=O)c1ccc(NC(=O)c2ncn3c2C(=O)NC[C@@H]3C)cc1	/	/	/	0	/	/
CCCCNC(=S)NNC(=O)c1c(C)nc2ccccn12	7	1	-12	-2	-11	/
CCOc1ccc(NS(=O)(=O)c2cc(NC(=O)c3cccc(C)c3)ccc2Cl)cc1	13	-22	-13	89*	-6	41*
CCN(CC(=O)Nc1c(F)cccc1F)C(=O)CCCOc1ccccc1	/	/	/	0	/	/
